Columns and labels:
huCD4_1–32-YFP H9A = huCD4_1–32-YFP H9A (Homo sapiens, UniProt P01730, H9A); test: CADA inhibition of huCD4_1–32-YFP secretion; type: cell-based
Method in brief: (§1)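 HEK293T cells were grown in DMEM with 10% FBS and 10 mM HEPES, seeded and left to adhere overnight, then transiently transfected with plasmid by Lipofectamine. Test compound was added 6 h after transfection as a 1:5 serial dilution (50 to 0.016 μM) for 48 h. Secreted YFP in the supernatant was captured on GFP-Trap magnetic beads for 1 h, washed with PBS and measured by flow cytometry. IC50 is the concentration that halves the signal relative to the untreated control, taken from a four-parameter fit of at least three replicate experiments. FC is the mutant mean IC50 divided by the WT mean IC50.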

[1] = target: truncated huCD4 D1D2 P20A (Homo sapiens, UniProt P01730, P20A); test: Cell-free in vitro translation and translocation; type: biochemical
Method in brief: (§2)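 Truncated huCD4 D1D2 (lacking glycosylation sites and membrane anchor) was made by PCR and transcribed with T7. Proteinase K protection ran 30 min on ice and was quenched with PMSF. Products were separated by SDS-PAGE and imaged by phosphor imaging. The SP-cleaved band was normalised to the matching control. Data are from 2–5 independent experiments, compared with WT by Welch t test.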

FL huCD4 V13A = FL huCD4 V13A (Homo sapiens, UniProt P01730, V13A); test: CADA down-modulation of cellular huCD4; type: cell-based
Method in brief: (§3)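 HEK293T cells, seeded overnight in DMEM with 10% serum, 1 mM sodium pyruvate and 0.075% NaHCO₃, were lipofected with full-length human CD4 (WT or mutant). Test compound in DMSO was added 6 h post-transfection as 1:5 serial dilutions (50–0.016 μM) for 48 h. Surface CD4 was stained with FITC/APC anti-CD4 (SK3) and read by flow cytometry. IC50 is 50% of the untreated signal, from four-parameter fits of ≥3 replicate experiments. FC is mutant/WT mean IC50.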

FL huCD4 K26A = FL huCD4 K26A (Homo sapiens, UniProt P01730, K26A); test: CADA down-modulation of cellular huCD4; type: cell-based
Method in brief: as §3

FL huCD4 V13L;A17L = FL huCD4 V13L;A17L (Homo sapiens, UniProt P01730, A17L/V13L); test: CADA down-modulation of cellular huCD4; type: cell-based; settings: HEK293T, 48h
Method in brief: as §3

FL huCD4 R8E = FL huCD4 R8E (Homo sapiens, UniProt P01730, R8E); test: CADA down-modulation of cellular huCD4; type: cell-based; settings: HEK293T, 48h
Method in brief: as §3

[2] = target: truncated huCD4 D1D2 Q15A (Homo sapiens, UniProt P01730, Q15A); test: Cell-free in vitro translation and translocation; type: biochemical
Method in brief: as §2

huCD4_1–32-YFP G31A = huCD4_1–32-YFP G31A (Homo sapiens, UniProt P01730, G31A); test: CADA inhibition of huCD4_1–32-YFP secretion; type: cell-based
Method in brief: (§4)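 HEK293T cells were lipofected with human CD4 residues 1–32 fused to the N-terminus of YFP (secreted, no membrane anchor). Test compound was added 6 h post-transfection as 1:5 serial dilutions (50–0.016 μM) for 48 h. Supernatant was captured on GFP-Trap magnetic beads for 1 h, washed in PBS, and YFP was read by flow cytometry. IC50 is 50% of the untreated control, from four-parameter fits of ≥3 replicate experiments. FC is mutant/WT mean IC50.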

FL huCD4 L14A = FL huCD4 L14A (Homo sapiens, UniProt P01730, L14A); test: CADA down-modulation of cellular huCD4; type: cell-based
Method in brief: as §3

FL huCD4 L18A = FL huCD4 L18A (Homo sapiens, UniProt P01730, L18A); test: CADA down-modulation of cellular huCD4; type: cell-based
Method in brief: as §3

huCD4_1–32-YFP A21V = huCD4_1–32-YFP A21V (Homo sapiens, UniProt P01730, A21V); test: CADA inhibition of huCD4_1–32-YFP secretion; type: cell-based
Method in brief: as §4

huCD4_1–32-YFP P20A = huCD4_1–32-YFP P20A (Homo sapiens, UniProt P01730, P20A); test: CADA inhibition of huCD4_1–32-YFP secretion; type: cell-based
Method in brief: as §1

bovine pre-prolactin = settings: cited from earlier work
huCD4_1–32-YFP WT = huCD4_1–32-YFP WT (Homo sapiens, UniProt P01730); test: CADA inhibition of huCD4_1–32-YFP secretion; type: cell-based
Method in brief: as §1

FL huCD4 G25A = FL huCD4 G25A (Homo sapiens, UniProt P01730, G25A); test: CADA down-modulation of cellular huCD4; type: cell-based
Method in brief: as §3

FL huCD4 L10A;L18A = FL huCD4 L10A;L18A (Homo sapiens, UniProt P01730, L10A/L18A); test: CADA down-modulation of cellular huCD4; type: cell-based; settings: compared with single Leu-to-Ala mutants
Method in brief: as §3

[3] = target: truncated huCD4 D1D2 L16A (Homo sapiens, UniProt P01730, L16A); test: Cell-free in vitro translation and translocation; type: biochemical; settings: 15 μM CADA
Method in brief: as §2

[4] = target: truncated huCD4 D1D2 K26A (Homo sapiens, UniProt P01730, K26A); test: Cell-free in vitro translation and translocation; type: biochemical
Method in brief: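 Proteinase K protection 30 min on ice, quenched with PMSF. Pellets washed in low-salt buffer (HEPES pH 7.6), then SDS-PAGE and phosphor imaging. Translocation normalised to untreated WT. Two to five independent experiments; Welch's t test.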

FL huCD4 V28A = FL huCD4 V28A (Homo sapiens, UniProt P01730, V28A); test: CADA down-modulation of cellular huCD4; type: cell-based
Method in brief: as §3

FL huCD4 L16A = FL huCD4 L16A (Homo sapiens, UniProt P01730, L16A); test: CADA down-modulation of cellular huCD4; type: cell-based
Method in brief: as §3

huCD4_1–32-YFP K27A = test: CADA inhibition of huCD4_1–32-YFP secretion; type: cell-based, human
Method in brief: as §1

[5] = + less, − more sensitive to CADA
[6] = read-out: Secreted YFP IC50 (μM) Mean, HEK293T, CADA 48h
[7] = read-out: Cellular huCD4 IC50 (μM) Mean, HEK293T, CADA 48h

C=C1CN(S(=O)(=O)c2ccc(C)cc2)CCCN(Cc2ccccc2)CCCN(S(=O)(=O)c2ccc(C)cc2)C1 [CADA, Cyclotriazadisulfonamide]
Secreted YFP FC (fold change of mean IC50 relative to WT) (huCD4_1–32-YFP H9A; [5]): +1.7 | IC50 (huCD4_1–32-YFP H9A; [6]): 2.13 µM | inhibitory effect of CADA on protein translocation compared to WT ([1]; 15 μM CADA): significantly reduced | effect of CADA on co-translational translocation ([1]; increasing doses of CADA): still responded to CADA, although to a lesser extent as compared to WT huCD4 | Cellular huCD4 FC (fold change of mean IC50 relative to WT) (FL huCD4 V13A; [5]): −3.9 | IC50 (FL huCD4 V13A; [7]): 0.14 µM | Cellular huCD4 FC (fold change of mean IC50 relative to WT) (FL huCD4 K26A; [5]): +2.7 | IC50 (FL huCD4 K26A; [7]): 1.44 µM | sensitivity to CADA (FL huCD4 V13L;A17L): nearly full resistance to CADA | sensitivity to CADA (FL huCD4 R8E): reduced sensitivity to CADA | inhibitory effect of CADA on protein translocation compared to WT ([2]; 15 μM CADA): significantly reduced | impact of CADA on co-translational translocation ([2]; increasing doses of CADA): significantly reduced | Secreted YFP FC (fold change of mean IC50 relative to WT) (huCD4_1–32-YFP G31A; [5]): +2.0 | IC50 (huCD4_1–32-YFP G31A; [6]): 2.56 µM | Cellular huCD4 FC (fold change of mean IC50 relative to WT) (FL huCD4 L14A; [5]): −1.2 | IC50 (FL huCD4 L14A; [7]): 0.46 µM | Cellular huCD4 FC (fold change of mean IC50 relative to WT) (FL huCD4 L18A; [5]): −5.4 | IC50 (FL huCD4 L18A; [7]): 0.1 µM | Secreted YFP FC (fold change of mean IC50 relative to WT) (huCD4_1–32-YFP A21V; [5]): −1.6 | IC50 (huCD4_1–32-YFP A21V; [6]): 0.77 µM | Secreted YFP FC (fold change of mean IC50 relative to WT) (huCD4_1–32-YFP P20A; [5]): >+39 | IC50 (huCD4_1–32-YFP P20A; [6]): > 50 µM | sensitivity of bovine pre-prolactin to CADA (bovine pre-prolactin): completely resistant to CADA | Secreted YFP FC (fold change of mean IC50 relative to WT) (huCD4_1–32-YFP WT; [5]): 1.00 | IC50 (huCD4_1–32-YFP WT; [6]): 1.27 µM | Cellular huCD4 FC (fold change of mean IC50 relative to WT) (FL huCD4 G25A; [5]): +1.1 | IC50 (FL huCD4 G25A; [7]): 0.61 µM | sensitivity to CADA (FL huCD4 L10A;L18A): further enhanced the effect | sensitivity of translocation towards CADA compared to WT [3]: higher sensitivity towards CADA | sensitivity of translocation towards CADA compared to WT ([4]; 15 μM CADA): significantly reduced sensitivity to CADA | effect of CADA on co-translational translocation ([4]; increasing doses of CADA): still responded to CADA, although to a lesser extent as compared to WT huCD4 | Cellular huCD4 FC (fold change of mean IC50 relative to WT) (FL huCD4 V28A; [5]): 1.00 | IC50 (FL huCD4 V28A; [7]): 0.54 µM | Cellular huCD4 FC (fold change of mean IC50 relative to WT) (FL huCD4 L16A; [5]): −4.9 | IC50 (FL huCD4 L16A; [7]): 0.11 µM | Secreted YFP FC (fold change of mean IC50 relative to WT) (huCD4_1–32-YFP K27A; [5]): >+39 | IC50 (huCD4_1–32-YFP K27A; [6]): > 50 µM

— PMC6980386 (Traffic (Copenhagen, Denmark), 2019)
